Experimental data taken from PMC6055619 (British Journal of Haematology, 2018).
“Also recorded” adds a separate entry of the source.

Experiments:
patients with NDMM [1] = assay: Adverse events graded by NCI CTCAE v4·03; format: in vivo, human
How it was run: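 AEs were recorded throughout treatment and for 30 days after the last dose, and graded by NCI CTCAE v4·03 in all patients given ≥1 dose of any study drug. Maintenance patients had responding or stable disease after 16 cycles of ixazomib-Rd induction. They then took single-agent oral ixazomib on days 1, 4, 8 and 11 of 21-day cycles, at the last-tolerated induction dose, until progression or unacceptable toxicity.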

patients with NDMM [2] = assay: Phase 1 dose escalation; format: in vivo, human; conditions: twice-weekly ixazomib 3·0 or 3·7 mg plus Rd
How it was run: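 Phase 1 tested two fixed ixazomib doses (3·0 and 3·7 mg) with a standard 3 + 3 scheme, scoring DLTs during cycle 1. MTD was the highest dose with ≤1 of 6 evaluable patients having a DLT. RP2D selection also used response rates and toxicity over later cycles.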

[3] = Ixazomib plasma pharmacokinetics, non-compartmental analysis; format: in vivo, human; conditions: for AUC(0-t): 3 mg, AUC0–72, geometric mean (%CV), RP2D 3·0 mg
How it was run: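 Phase 1 patients took fixed oral ixazomib 3·0 or 3·7 mg on an empty stomach (≥1 h before or ≥2 h after a meal), on days 1, 4, 8 and 11 of a 21-day cycle. Co-dosing was lenalidomide 25 mg on days 1–14 plus dexamethasone 20 mg. Serial plasma samples were taken, and non-compartmental parameters were calculated on cycle 1 days 1 and 11. Values are reported as geometric mean (%CV).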

[4] = ref Gupta et al, 2015b; cited from earlier work
[5] = during single-agent ixazomib maintenance
[6] = patients who received single-agent ixazomib maintenance
[7] = received maintenance, n = 18, new-onset AEs during cycle ≥17

With `CC(C)C[C@H](NC(=O)CNC(=O)c1cc(Cl)ccc1Cl)B(O)O` [ixazomib] the “New-onset drug-related grade 3 PN NEC” value (patients with NDMM [1]; during maintenance) was 6%, the “New-onset drug-related grade 3 hyperglycaemia” value (patients with NDMM [1]; during maintenance) was 0% and the “New-onset drug-related grade 3 rashes, eruptions and exanthems NEC” value (patients with NDMM [1]; during maintenance) was 6%. For the same molecule, the “New-onset drug-related PN NEC” value (patients with NDMM [1]; [5]) was 28%, the New-onset drug-related fatigue (patients with NDMM [1]; [5]) was 11% and the “New-onset drug-related rashes, eruptions and exanthems NEC” value (patients with NDMM [1]; [5]) was 17%. For the same molecule, the “New-onset AEs resulting in dose reductions” value (patients with NDMM [1]; patients who received ixazomib maintenance) was 33%, the “New-onset drug-related AEs during maintenance” value (patients with NDMM [1]; [6]) was 89% and the “New-onset drug-related grade 3 AEs during maintenance” value (patients with NDMM [1]; [6]) was 28%. The On-study deaths (patients with NDMM [1]; received maintenance, n = 18, cycle ≥17) was 0 n (%), the “AE resulting in any study drug dose reduction” value (patients with NDMM [1]; [7]) was 6 (33) n (%) and the “AE resulting in discontinuation” value (patients with NDMM [1]; [7]) was 3 (17) n (%). The “Any AE” value (patients with NDMM [1]; [7]) was 16 (89) n (%), the “Any SAE” value (patients with NDMM [1]; [7]) was 2 (11) n (%) and the “Any drug-related AE” value (patients with NDMM [1]; [7]) was 16 (89) n (%). The “Any drug-related SAE” value (patients with NDMM [1]; [7]) was 2 (11) n (%), the “Any drug-related grade ≥3 AE” value (patients with NDMM [1]; [7]) was 5 (28) n (%) and the “Any grade ≥3 AE” value (patients with NDMM [1]; [7]) was 8 (44) n (%). The “Drug-related ALT increased, All-grade” value (patients with NDMM [1]; [7]) was 1 (6) n (%), the “Drug-related ALT increased, Grade 3” value (patients with NDMM [1]; [7]) was 0 n (%) and the “Drug-related Anxiety, All-grade” value (patients with NDMM [1]; [7]) was 0 n (%). The “Drug-related Anxiety, Grade 3” value (patients with NDMM [1]; [7]) was 0 n (%), the “Drug-related Constipation, All-grade” value (patients with NDMM [1]; [7]) was 0 n (%) and the “Drug-related Constipation, Grade 3” value (patients with NDMM [1]; [7]) was 0 n (%). The “Drug-related Diarrhoea, All-grade” value (patients with NDMM [1]; [7]) was 5 (28) n (%), the “Drug-related Diarrhoea, Grade 3” value (patients with NDMM [1]; [7]) was 1 (6) n (%) and the “Drug-related Dizziness, All-grade” value (patients with NDMM [1]; [7]) was 1 (6) n (%). For the same molecule, the “Drug-related Dizziness, Grade 3” value (patients with NDMM [1]; [7]) was 0 n (%), the “Drug-related Dysgeusia, All-grade” value (patients with NDMM [1]; [7]) was 0 n (%) and the “Drug-related Dysgeusia, Grade 3” value (patients with NDMM [1]; [7]) was 0 n (%). The “Drug-related Fatigue, All-grade” value (patients with NDMM [1]; [7]) was 2 (11) n (%), the “Drug-related Fatigue, Grade 3” value (patients with NDMM [1]; [7]) was 0 n (%) and the “Drug-related Hyperglycaemia, All-grade” value (patients with NDMM [1]; [7]) was 2 (11) n (%). For the same molecule, the “Drug-related Hyperglycaemia, Grade 3” value (patients with NDMM [1]; [7]) was 0 n (%), the “Drug-related Hyponatraemia, All-grade” value (patients with NDMM [1]; [7]) was 0 n (%) and the “Drug-related Hyponatraemia, Grade 3” value (patients with NDMM [1]; [7]) was 0 n (%). For the same molecule, the “Drug-related Insomnia, All-grade” value (patients with NDMM [1]; [7]) was 0 n (%), the “Drug-related Insomnia, Grade 3” value (patients with NDMM [1]; [7]) was 0 n (%) and the “Drug-related Muscle spasms, All-grade” value (patients with NDMM [1]; [7]) was 0 n (%). The “Drug-related Muscle spasms, Grade 3” value (patients with NDMM [1]; [7]) was 0 n (%), the “Drug-related Muscular weakness, All-grade” value (patients with NDMM [1]; [7]) was 2 (11) n (%) and the “Drug-related Muscular weakness, Grade 3” value (patients with NDMM [1]; [7]) was 1 (6) n (%). For the same molecule, the “Drug-related Nausea, All-grade” value (patients with NDMM [1]; [7]) was 6 (33) n (%), the “Drug-related Nausea, Grade 3” value (patients with NDMM [1]; [7]) was 1 (6) n (%) and the “Drug-related Neutropenia, All-grade” value (patients with NDMM [1]; [7]) was 0 n (%). The “Drug-related Neutropenia, Grade 3” value (patients with NDMM [1]; [7]) was 0 n (%), the “Drug-related Neutrophil count decreased, All-grade” value (patients with NDMM [1]; [7]) was 1 (6) n (%) and the “Drug-related Neutrophil count decreased, Grade 3” value (patients with NDMM [1]; [7]) was 1 (6) n (%). The “Drug-related PN NEC, All-grade” value (patients with NDMM [1]; [7]) was 5 (28) n (%), the “Drug-related PN NEC, Grade 3” value (patients with NDMM [1]; [7]) was 1 (6) n (%) and the “Drug-related Peripheral oedema, All-grade” value (patients with NDMM [1]; [7]) was 2 (11) n (%). For the same molecule, the “Drug-related Peripheral oedema, Grade 3” value (patients with NDMM [1]; [7]) was 0 n (%), the “Drug-related Pneumonia, All-grade” value (patients with NDMM [1]; [7]) was 0 n (%) and the “Drug-related Pneumonia, Grade 3” value (patients with NDMM [1]; [7]) was 0 n (%). For the same molecule, the “Drug-related Rashes, eruptions and exanthems NEC, All-grade” value (patients with NDMM [1]; [7]) was 3 (17) n (%), the “Drug-related Rashes, eruptions and exanthems NEC, Grade 3” value (patients with NDMM [1]; [7]) was 1 (6) n (%) and the “Drug-related Thrombocytopenia, All-grade” value (patients with NDMM [1]; [7]) was 0 n (%). The “Drug-related Thrombocytopenia, Grade 3” value (patients with NDMM [1]; [7]) was 0 n (%), the “Drug-related Vomiting, All-grade” value (patients with NDMM [1]; [7]) was 3 (17) n (%) and the “Drug-related Vomiting, Grade 3” value (patients with NDMM [1]; [7]) was 1 (6) n (%). The “Dose-limiting toxicities in cycle 1” value (patients with NDMM [2]) was “No dose‐limiting toxicities; also recorded: no DLTs”, the Tmax ([3]; human, plasma, oral) was 1 h and the AUC(0-t) ([3]; human, plasma, oral, day 1) was 0.315 µg·h/mL. The AUC(0-t) ([3]; human, plasma, oral, day 11) was 1.11 µg·h/mL, the “Pharmacokinetic interaction of ixazomib with Rd” value ([3]; pharmacokinetic data similar to other studies) was “no pharmacokinetic interaction” and the “Effects on QTc or heart rate” value [4] was “no clinically meaningful effects”.
